Shown are actives, neighbours in structure and some others; about 4.6% of the full set was active somewhere.
RAM network inh = inhibitors of the yeast RAM network, primary screen, dse1pr::URA3 reporter, 5-FOA selection; S. cerevisiae dse1pr::URA3 reporter, 5-FOA growth OD615, 2 d; analog-sensitive cbk1-as2 kinase mutant strain; inhibition, % at 50 µM; 190,000 compounds, 1.8% hits; AID 868, 2007;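 active means inhibition above a set limit, 3 SD over mean compound inhibition, cut at about 8.4% in these data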;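 further: inhibition rescues growth on 5-FOA so higher OD means more RAM inhibition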
Arbovirus inh = antivirals against arbovirus infection, primary screen, cell-based, full library, 10K replicate subset; arbovirus infection cell-based antiviral screen; inhibition, % at 10 µM; 200,000 compounds, 0.37% hits; AID 1251, 2008; in the data active means inhibition above about 30%
NCF1 inh = p47phox/p22phox peptide binding inhibitors, primary screen, biochemical, uHTS, NADPH oxidase regulatory subunit; Neutrophil cytosol factor 1 (Homo sapiens), P14598; fluorescence polarization, 2 h; inhibition, % at 24.7 µM; 220,000 compounds, 0.53% hits;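 active means inhibition above about 30%, limit read from the data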
WT yeast gro inh = growth inhibition of WT strain, primary screen, mitochondrial fusion inhibitor project, WT and mutant strains, chemical genetic | mitochondrial fusion phenotypic screen | inhibition, % at 10 µM | 190,000 compounds, 2.1% hits; in the data active means inhibition above about 58%; tested in S. cerevisiae
Hck Nef HTS = inhibitors of Nef-activated human Hck kinase, primary screen, biochemical, Z-Lyte FRET, 384-well, Hck-YEEI | Recombinant Hck-YEEI plus Nef, Z-Lyte FRET kinase assay | inhibition, % at 20 µM | 220,000 compounds, 0.68% hits | AID 463187, 2010 | Tyrosine-protein kinase HCK (Homo sapiens), P08631;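 active means Hck-Nef kinase inhibition above about 50%, limit read from the data; inactive means inhibition below that limit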
Target sequence (P08631 whole entry, looked up): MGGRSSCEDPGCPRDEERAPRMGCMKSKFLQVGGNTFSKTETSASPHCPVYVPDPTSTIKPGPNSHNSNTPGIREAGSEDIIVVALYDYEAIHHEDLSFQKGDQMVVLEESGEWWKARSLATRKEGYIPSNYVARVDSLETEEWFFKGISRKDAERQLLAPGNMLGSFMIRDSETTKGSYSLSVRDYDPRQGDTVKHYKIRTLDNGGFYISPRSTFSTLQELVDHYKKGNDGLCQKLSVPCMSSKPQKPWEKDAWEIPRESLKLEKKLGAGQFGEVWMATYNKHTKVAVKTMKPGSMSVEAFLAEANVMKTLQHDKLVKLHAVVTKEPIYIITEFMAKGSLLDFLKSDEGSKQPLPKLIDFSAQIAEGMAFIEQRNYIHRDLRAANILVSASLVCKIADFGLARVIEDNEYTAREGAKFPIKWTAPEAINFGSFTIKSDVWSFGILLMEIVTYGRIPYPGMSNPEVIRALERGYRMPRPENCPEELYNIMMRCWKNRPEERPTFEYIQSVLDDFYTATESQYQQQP
Biofilm kill mix = clotrimazole potentiators killing C. albicans biofilm, primary screen, 4-compound mixtures; AID 1242, 2008; inhibition, % at 7.6 µM; 120,000 compounds, 0.02% hits; C. albicans biofilm persisters + clotrimazole, fluorescence viability; primary screen in compound mixtures of four per well;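 further: compounds exposed to preformed 24 h biofilms for 48 h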
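System: C. albicans CAF4-2 wild-type biofilms; Medium: RPMI/MOPS medium, pH 7.0; Reagent: Clotrimazole, 50 µg/mL; Times: biofilm formation 24 h, compound exposure 48 h, 37 °C; Detection: 2-h Alamar Blue fluorescence, 535/590 nm excitation/emission; Evaluation: percent inhibition of biofilm viability.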
Numbers stand for hits.

Screening O=[N+]([O-])c1ccc(N/N=C/c2c[nH]c3ccccc23)cc1 returned RAM network inh inactive, Arbovirus inh inactive, NCF1 inh inactive, WT yeast gro inh 87 and Hck Nef HTS inactive.
O=C(Nc1ccccc1)c1ccc(NC2CCCCC2)c(S(=O)(=O)N2CCOCC2)c1 was read as RAM network inh inactive, Arbovirus inh inactive, NCF1 inh inactive, WT yeast gro inh inactive and Hck Nef HTS inactive.
For CC12CCC(O)CC1=CCC1C2CCC2(C)C1CCC21CCC(=O)O1 (centres undefined) the results were RAM network inh inactive, Arbovirus inh inactive, NCF1 inh inactive, WT yeast gro inh 75, Hck Nef HTS inactive and Biofilm kill mix inactive.
For C[C@]12CCC3C(CC=C4C[C@@H](O)CC[C@@]43C)C1CCC2[C@]1(C)CCC(=O)O1 (some centres undefined) the results were RAM network inh inactive, Arbovirus inh inactive, NCF1 inh inactive, WT yeast gro inh inactive, Hck Nef HTS inactive and Biofilm kill mix inactive.
For CN(C1=C(NC(=O)c2ccc(Cl)cc2)C(=O)c2ccccc2C1=O)c1ccccc1 the results were RAM network inh inactive, Arbovirus inh inactive, NCF1 inh inactive, WT yeast gro inh 73, Hck Nef HTS inactive and Biofilm kill mix inactive.
`Cc1ccc(S(=O)(=O)Nc2ccccc2CNc2ccc(Br)cn2)cc1` gave RAM network inh inactive, Arbovirus inh inactive, NCF1 inh inactive, WT yeast gro inh 65, Hck Nef HTS inactive and Biofilm kill mix inactive.
For S=c1[nH]ncn1/N=C/c1cccc(Oc2ccccc2)c1 the results were RAM network inh inactive, Arbovirus inh inactive, NCF1 inh inactive, WT yeast gro inh 73 and Hck Nef HTS inactive.
For COc1ccc(NC(=O)C2CC(=O)N(C(C)C)C2)cc1 (centres undefined) the results were RAM network inh inactive, Arbovirus inh inactive, NCF1 inh inactive, WT yeast gro inh inactive and Hck Nef HTS inactive.
`Cc1ccc(-n2c(N)c(C#N)c(-c3ccccc3)c(C#N)c2=O)cc1` gave RAM network inh inactive, Arbovirus inh inactive, NCF1 inh inactive, WT yeast gro inh 70 and Hck Nef HTS inactive.
Screening Cc1nc(N2CCOCC2)[nH]c(=O)c1C(O)C(Cl)(Cl)Cl (centres undefined) returned NCF1 inh inactive, Hck Nef HTS inactive and Biofilm kill mix inactive.
C=CCN(CC=C)S(=O)(=O)c1ccc(NC(=S)NC(=O)/C=C/c2ccccc2)cc1 was read as RAM network inh 10.0, Arbovirus inh inactive, NCF1 inh inactive, WT yeast gro inh inactive and Hck Nef HTS inactive.
For COc1ccc(C(=O)Nc2nc(-c3cccs3)cs2)cc1 the results were RAM network inh inactive, Arbovirus inh inactive, NCF1 inh inactive, WT yeast gro inh inactive and Hck Nef HTS inactive.
Cc1ccc(NC(=S)N/N=C/c2c(C)[nH]c3ccccc23)cc1 was read as RAM network inh inactive, Arbovirus inh inactive, NCF1 inh inactive, WT yeast gro inh 96, Hck Nef HTS inactive and Biofilm kill mix inactive.
Screening CNC(=S)N1C2CCC1CC(NC(=O)NC13CC4CC(CC(C4)C1)C3)C2 (centres undefined) returned RAM network inh inactive, Arbovirus inh inactive, NCF1 inh inactive, WT yeast gro inh inactive and Hck Nef HTS inactive.
`Cc1ccc2c(c1)cc(CN(Cc1cccs1)C(=O)c1ccco1)c1nnnn12` gave RAM network inh inactive, Arbovirus inh inactive, NCF1 inh inactive, WT yeast gro inh inactive and Hck Nef HTS inactive.
Screening O=C(NNc1ccc(O)cc1)c1ccc(Br)cc1 returned RAM network inh inactive, Arbovirus inh inactive, NCF1 inh inactive, WT yeast gro inh inactive, Hck Nef HTS inactive and Biofilm kill mix inactive.
Screening CCc1ccccc1NC(=S)N(Cc1cccs1)C1CCCC1 returned RAM network inh inactive, Arbovirus inh inactive, NCF1 inh inactive, WT yeast gro inh 71, Hck Nef HTS inactive and Biofilm kill mix inactive.
C=C(C)CNC(=S)NN=C1c2ccccc2-c2ccccc21 was read as RAM network inh inactive, Arbovirus inh inactive, NCF1 inh inactive, WT yeast gro inh 69.9, Hck Nef HTS inactive and Biofilm kill mix inactive.
For O=C(CSCC(=O)N1CCN(c2ccccc2)CC1)Nc1nc(-c2ccc(Cl)s2)cs1 the results were RAM network inh inactive, Arbovirus inh inactive, NCF1 inh inactive, WT yeast gro inh inactive and Hck Nef HTS inactive.
Screening Oc1cccc2c(NC(=S)Nc3ccc(SC(F)F)cc3)cccc12 returned RAM network inh inactive, Arbovirus inh inactive, NCF1 inh inactive, WT yeast gro inh 65.0, Hck Nef HTS inactive and Biofilm kill mix inactive.
`O=S(=O)(NCC(Nc1ccc(Cl)cc1)c1ccccc1)c1ccc(Cl)cc1` (centres undefined) gave RAM network inh 9.0, Arbovirus inh inactive, NCF1 inh inactive, WT yeast gro inh 74, Hck Nef HTS inactive and Biofilm kill mix inactive.
`C=CC[N+]1(CC=C)CCOCC1` gave RAM network inh inactive, Arbovirus inh inactive, NCF1 inh inactive, WT yeast gro inh inactive, Hck Nef HTS inactive and Biofilm kill mix inactive.
Screening CCn1c(-c2cc(-c3ccc(C)c(C)c3)nc3ccccc23)n[nH]c1=S returned RAM network inh inactive, Arbovirus inh inactive, NCF1 inh inactive, WT yeast gro inh 58.2, Hck Nef HTS inactive and Biofilm kill mix inactive.
`Cc1cccc(-c2nc3ccccc3c3nncn23)c1` gave RAM network inh inactive, Arbovirus inh inactive, NCF1 inh inactive, WT yeast gro inh inactive and Hck Nef HTS inactive.
For Cc1nc2c(C(=O)NCCc3ccccc3Cl)c[nH]n2c(=O)c1Cl the results were RAM network inh inactive, Arbovirus inh 59.7, NCF1 inh inactive, WT yeast gro inh inactive, Hck Nef HTS inactive and Biofilm kill mix inactive.
Cc1ccc(S(=O)(=O)N/N=C/c2cccn2-c2ccc(Cl)cc2)cc1 was read as RAM network inh inactive, Arbovirus inh inactive, NCF1 inh inactive, WT yeast gro inh inactive and Hck Nef HTS inactive.
`N#Cc1c(-c2ccc(F)cc2)c2c([nH]c1=O)-c1ccccc1OC2` gave NCF1 inh inactive, Hck Nef HTS 126 and Biofilm kill mix inactive.
`CCOC(=O)CSc1nnc(NC(=O)c2cccc([N+](=O)[O-])c2)s1` gave RAM network inh inactive, Arbovirus inh inactive, NCF1 inh inactive, WT yeast gro inh inactive, Hck Nef HTS inactive and Biofilm kill mix inactive.
`C/C(=N/NC(=O)CNS(=O)(=O)c1ccc(C)cc1)c1cccc([N+](=O)[O-])c1` gave RAM network inh inactive, Arbovirus inh inactive, NCF1 inh inactive, WT yeast gro inh inactive, Hck Nef HTS inactive and Biofilm kill mix inactive.
`Cc1ccc(Oc2cc(C)nc(-c3ccccc3O)n2)cc1` gave RAM network inh 9.4, Arbovirus inh inactive, NCF1 inh inactive and Hck Nef HTS inactive.
